Source: ChEMBL document CHEMBL1132405, “Synthesis and SAR of 1-alkyl-2-phenylethylamine derivatives designed from N,N-dipropyl-4-methoxy-3-(2-phenylethoxy)phenylethylamine to discover sigma(1) ligands” (J Med Chem, 1999)

Key:
D(2) dopamine receptor = D(2) dopamine receptor (Rattus norvegicus, UniProt P61169); test: In vitro binding affinity at Dopamine receptor D2 of rat striatal membranes by [3H]-raclopride displacement.
[1] = (§1) In vitro binding affinity at Sigma opioid receptor type 1 on guinea pig brain membranes by [3H]pentazocine displacement.; parameters: species or system Membrane
[2] = as §1; parameters: species or system Membrane; remark: listed apart in the source
How it was run: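 IC50 from displacement curves at 10 concentrations of each compound, each run in duplicate. Values are means of 1–3 separate experiments, with variation between experiments below 15%.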

Sequence of D(2) dopamine receptor (P61169 whole entry): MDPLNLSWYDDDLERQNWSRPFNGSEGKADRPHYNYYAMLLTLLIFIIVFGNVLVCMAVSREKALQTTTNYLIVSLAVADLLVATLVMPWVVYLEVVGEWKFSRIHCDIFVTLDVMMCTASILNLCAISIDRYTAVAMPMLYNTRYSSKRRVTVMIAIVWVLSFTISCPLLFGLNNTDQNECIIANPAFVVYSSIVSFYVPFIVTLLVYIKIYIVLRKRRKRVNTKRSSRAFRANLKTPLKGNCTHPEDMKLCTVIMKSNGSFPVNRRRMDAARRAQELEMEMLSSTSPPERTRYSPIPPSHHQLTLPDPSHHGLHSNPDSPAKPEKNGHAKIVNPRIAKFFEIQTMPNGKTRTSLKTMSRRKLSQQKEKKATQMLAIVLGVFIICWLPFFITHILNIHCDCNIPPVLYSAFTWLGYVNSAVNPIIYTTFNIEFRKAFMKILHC

## CCCNC(CCC(C)C)Cc1ccc(OC)c(OCCc2ccccc2)c1 (stereo in doubt; 6i)
D(2) dopamine receptor
  IC50: > 1000 nM
[1]
  IC50: 1.6 nM

## CCCCC(Cc1ccc(OC)c(OCCc2ccccc2)c1)NCCC (single isomer, unassigned; (-))
D(2) dopamine receptor
  IC50: > 1000 nM
[1]
  IC50: 0.7 nM

## CCCNC(CCC)Cc1ccc(OC)c(OCCc2ccccc2)c1 (stereo unspecified)
D(2) dopamine receptor
  IC50: > 1000 nM
[1]
  IC50: 4.1 nM

## CCCCC(Cc1ccc(OC)c(OCCc2ccccc2)c1)NCCC (stereo unspecified) [listing 1 of 2 here]
D(2) dopamine receptor
  IC50: > 1000 nM
[1]
  IC50: 1.9 nM

## CCCCCC(Cc1ccc(OC)c(OCCc2ccccc2)c1)NCCC (stereo unspecified)
D(2) dopamine receptor
  IC50: > 1000 nM
[1]
  IC50: 2.2 nM

## CCCN(CCC)CCc1ccc(OC)c(OCCc2ccccc2)c1
[2]
  IC50: 1.5 nM
D(2) dopamine receptor
  IC50: > 1000 nM

## CCCCC(Cc1ccc(OC)c(OCCc2ccccc2)c1)NCCC (stereo unspecified) [listing 2 of 2 here]
[1]
  IC50: 34 nM

## CCCNCCc1ccc(OC)c(OCCc2ccccc2)c1
D(2) dopamine receptor
  IC50: > 1000 nM

## CCCN(CCC)C(CC)Cc1ccc(OC)c(OCCc2ccccc2)c1 (stereo unspecified)
D(2) dopamine receptor
  IC50: > 1000 nM

## CCCNC(CC)Cc1ccc(OC)c(OCCc2ccccc2)c1 (stereo unspecified)
D(2) dopamine receptor
  IC50: > 1000 nM
[1]
  IC50: 1.8 nM

## CCCC(Cc1ccc(OC)c(OCCc2ccccc2)c1)N(CCC)CCC (stereo unspecified)
D(2) dopamine receptor
  IC50: > 1000 nM
[1]
  IC50: 8.2 nM

## COc1ccc(CCN)cc1OCCc1ccccc1
D(2) dopamine receptor
  IC50: > 1000 nM

## CCCCCCC(Cc1ccc(OC)c(OCCc2ccccc2)c1)NCCC (stereo unspecified)
D(2) dopamine receptor
  IC50: > 1000 nM
[1]
  IC50: 8.1 nM

## COc1ccc(CCN2CCCC2)cc1OCCc1ccccc1
D(2) dopamine receptor
  IC50: > 1000 nM

## CCCNC(CCC(C)C)Cc1ccc(OC)c(OCCc2ccccc2)c1 (stereo in doubt; 6i(+))
[1]
  IC50: 22 nM

## CCCNC(CCC(C)C)Cc1ccc(OC)c(OCCc2ccccc2)c1 (single isomer, unassigned; (-))
D(2) dopamine receptor
  IC50: > 1000 nM
[1]
  IC50: 0.5 nM
